In ChEMBL document CHEMBL1127574, “Design and synthesis of ellipticinium salts and 1,2-dihydroellipticines with high selectivities against human CNS cancers in vitro” (1994):

Key:
Type in all cases: functional
RXF 631 = assay: Tested in vitro for cytotoxicity in RXF-631 cell line of Renal cancer; settings: Homo sapiens, read-out: Log TGI (converted)
Procedure, shortened: (§1)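 Compounds dissolved in DMSO, then diluted 500-fold into aqueous medium. The resulting aqueous solutions or suspensions were added to the cultured human tumour cell lines, and the cells were exposed for 48 h. Growth was read colorimetrically in one of two ways: a metabolic assay in which viable cells reduce a tetrazolium salt to a formazan dye, or a protein stain for total cellular protein.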

NCI-H460 = assay: Tested in vitro for cytotoxicity in NCI-H460 cell line of Non-Small Cell Lung Cancer; settings: Homo sapiens, read-out: Log TGI (converted); procedure, shortened: as §1
M14 = assay: Tested in vitro for cytotoxicity in M14 cell line of Melanoma; settings: Homo sapiens, read-out: Log TGI (converted); procedure, shortened: as §1
Malme-3M = assay: Tested in vitro for cytotoxicity in MALME-3M cell line of Melanoma; settings: Homo sapiens, read-out: Log TGI (converted); procedure, shortened: as §1
SF-268 = assay: Tested in vitro for cytotoxicity in SF-268 cell lines; settings: Homo sapiens; procedure, shortened: as §1
KM-20L2 = assay: Tested in vitro for cytotoxicity in KM20L2 cell line of Colon Cancer; settings: Homo sapiens, read-out: Log TGI (converted)
Procedure, shortened: (§2)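 Compound DMSO solutions diluted 500-fold into aqueous medium; the resulting solutions or suspensions were added to cultured human tumor cells for 48 h. Growth was read colorimetrically, either by tetrazolium reduction to formazan by viable cells or by a protein stain for total cellular protein.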

SNB-78 = assay: Tested in vitro for cytotoxicity in SNB-78 cell line of CNS Cancer; settings: Homo sapiens, read-out: Log TGI (converted)
Procedure, shortened: (§3)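 Compounds dissolved in DMSO and diluted 500-fold into aqueous medium; aliquots of the resulting solutions or suspensions added to cultured human tumor cells for 48 h. Growth read colorimetrically, either by tetrazolium reduction to formazan by viable cells or by protein staining of total cellular protein.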

LXFL 529 = assay: Tested in vitro for cytotoxicity in LXFL-529 cell line of Non-Small Cell Lung Cancer; settings: Homo sapiens, read-out: Log TGI (converted); procedure, shortened: as §1
M19-MEL = assay: Tested in vitro for cytotoxicity in M19-MEL cell line of Melanoma; settings: Homo sapiens, read-out: Log TGI (converted); procedure, shortened: as §1
786-0 = assay: Tested in vitro for cytotoxicity in 786-0 cell line of Renal cancer; settings: Homo sapiens, read-out: Log TGI (converted); procedure, shortened: as §1
RPMI-8226 = assay: Tested in vitro for cytotoxicity in RPMI-8226 cell line of Leukemia; settings: Homo sapiens, read-out: Log TGI (converted); procedure, shortened: as §1
SF-295 = assay: Tested in vitro for cytotoxicity in SF-295 cell line of CNS Cancer; settings: Homo sapiens, read-out: Log TGI (converted); procedure, shortened: as §1
NCI-H522 = assay: Tested in vitro for cytotoxicity in NCI-H522 cell line of Non-Small Cell Lung Cancer; settings: Homo sapiens, read-out: Log TGI (converted); procedure, shortened: as §1
CCRF-CEM = assay: Tested in vitro for cytotoxicity in CCRF-CEM cell lines; settings: Homo sapiens; procedure, shortened: as §1
K562 = assay: Tested in vitro for cytotoxicity in K-562 cell line of Leukemia; settings: Homo sapiens, read-out: Log TGI (converted); procedure, shortened: as §1
DMS-114 = assay: Tested in vitro for cytotoxicity in DMS114 cell line of Small Cell Lung Cancer; settings: Homo sapiens, read-out: Log TGI (converted); procedure, shortened: as §1
HCT-15 = assay: Tested in vitro for cytotoxicity in HCT-15 cell line of Colon Cancer; settings: Homo sapiens, read-out: Log TGI (converted); procedure, shortened: as §1
HCT-116 = assay: Tested in vitro for cytotoxicity in HCT116 cell line of Colon Cancer; settings: Homo sapiens, read-out: Log TGI (converted); procedure, shortened: as §1
HOP-18 = assay: Tested in vitro for cytotoxicity in HOP-18 cell line of Non-Small Cell Lung Cancer; settings: Homo sapiens, read-out: Log TGI (converted); procedure, shortened: as §1
COLO 205 = assay: Tested in vitro for cytotoxicity in COLO 205 cell lines; settings: Homo sapiens; procedure, shortened: as §1
TK-10 = assay: Tested in vitro for cytotoxicity in TK-10 cell line of Renal cancer; settings: Homo sapiens, read-out: Log TGI (converted); procedure, shortened: as §3
HCC 2998 = assay: Tested in vitro for cytotoxicity in HCC2998 cell line of Colon Cancer; settings: Homo sapiens, read-out: Log TGI (converted); procedure, shortened: as §1
EKVX = assay: Tested in vitro for cytotoxicity in EKVX cell line of Non-Small Cell Lung Cancer; settings: Homo sapiens, read-out: Log TGI (converted); procedure, shortened: as §2
IGROV-1 = assay: Tested in vitro for cytotoxicity in IGROV1 cell line of Ovarian Cancer; settings: Homo sapiens, read-out: Log TGI (converted); procedure, shortened: as §1
DLD-1 = assay: Tested in vitro for cytotoxicity in DLD-1 cell line of Colon Cancer; settings: Homo sapiens, read-out: Log TGI (converted); procedure, shortened: as §1
KM12 = assay: Tested in vitro for cytotoxicity in KM12 cell line of Colon Cancer; settings: Homo sapiens, read-out: Log TGI (converted); procedure, shortened: as §1
ACHN = assay: Tested in vitro for cytotoxicity in ACHN cell line of Renal cancer; settings: Homo sapiens, read-out: Log TGI (converted); procedure, shortened: as §1
A549 = assay: Tested in vitro for cytotoxicity in A549/ATCC cell line of Non-Small Cell Lung Cancer; settings: Homo sapiens, read-out: Log TGI (converted); procedure, shortened: as §1
HOP-92 = assay: Tested in vitro for cytotoxicity in HOP-92 cell line of Non-Small Cell Lung Cancer; settings: Homo sapiens, read-out: Log TGI (converted); procedure, shortened: as §1
UACC-257 = assay: Tested in vitro for cytotoxicity in UACC-257 cell line of Melanoma; settings: Homo sapiens, read-out: Log TGI (converted); procedure, shortened: as §3
SK-MEL-5 = assay: Tested in vitro for cytotoxicity in SK-MEL-5 cell line of Melanoma; settings: Homo sapiens, read-out: Log TGI (converted); procedure, shortened: as §3

## COc1ccc2[nH]c3c(C)c4cc[n+](C)cc4c(C)c3c2c1
RXF 631
  TGI: > 100 µM
NCI-H460
  TGI: 79.4 µM
M14
  TGI: > 100 µM
Malme-3M
  TGI: 25.1 µM
SF-268
  GI50: 0.409 µM
KM-20L2
  TGI: > 100 µM
SNB-78
  TGI: 10 µM
LXFL 529
  TGI: 10 µM
M19-MEL
  TGI: 25.1 µM
786-0
  TGI: 5.01 µM
RPMI-8226
  TGI: > 100 µM
SF-295
  TGI: 6.31 µM
NCI-H522
  TGI: 7.94 µM
CCRF-CEM
  GI50: 4.22 µM
K562
  TGI: > 100 µM
DMS-114
  TGI: 6.31 µM
HCT-15
  TGI: > 100 µM
HCT-116
  TGI: > 100 µM
HOP-18
  TGI: > 100 µM
COLO 205
  GI50: 2.4 µM
TK-10
  TGI: > 100 µM
HCC 2998
  TGI: 63.1 µM
EKVX
  TGI: 25.1 µM
IGROV-1
  TGI: > 100 µM
DLD-1
  TGI: > 100 µM
KM12
  TGI: 25.1 µM
ACHN
  TGI: > 100 µM
A549
  TGI: > 100 µM
HOP-92
  TGI: 79.4 µM
UACC-257
  TGI: > 100 µM
SK-MEL-5
  TGI: 20 µM
